In BindingDB's records for doi:10.1016/j.bmcl.2009.03.011 (Cytrx, 2009):

Target: T1, Heat shock factor protein 1 (Homo sapiens, UniProt Q00613)
T1 sequence (Q00613 whole entry): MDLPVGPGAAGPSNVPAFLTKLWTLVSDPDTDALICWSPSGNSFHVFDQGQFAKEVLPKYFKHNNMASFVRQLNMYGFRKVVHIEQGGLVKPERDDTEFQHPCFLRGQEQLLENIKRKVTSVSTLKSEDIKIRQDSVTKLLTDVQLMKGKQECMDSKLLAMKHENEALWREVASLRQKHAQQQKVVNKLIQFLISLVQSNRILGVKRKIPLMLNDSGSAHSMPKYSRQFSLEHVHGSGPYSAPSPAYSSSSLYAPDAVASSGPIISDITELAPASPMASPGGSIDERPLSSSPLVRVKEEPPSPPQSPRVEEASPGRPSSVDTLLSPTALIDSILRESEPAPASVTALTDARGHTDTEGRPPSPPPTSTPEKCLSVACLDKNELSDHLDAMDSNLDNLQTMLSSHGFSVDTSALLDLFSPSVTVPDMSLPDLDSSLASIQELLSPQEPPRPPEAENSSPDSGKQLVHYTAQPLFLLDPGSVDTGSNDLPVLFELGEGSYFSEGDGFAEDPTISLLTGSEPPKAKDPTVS
Assay: Transcriptional activation of HSF1 in heat shock stress-induced human HeLa cells assessed as granule formation treated 1 hr before heat shock challenge measured after 2 hrs by immunocytochemical staining
In short: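 HeLa cells given compound 1 h, then heat shock at 41 °C for 2 h without recovery; HSF1 immunocytochemical staining, quantified by high-content imaging. Range 0.3–80 µM, twofold dilution, 200-fold overall.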

Row | Structure (SMILES) | EC50 [µM]
1 | CCCN(CC)CC(O)CO/N=C(\Cl)c1nc2ccccc2o1 (configuration not stated) [N-(3-(ethyl(propyl)amino)-2-hydroxypropoxy)benzo[d]oxazole-2-carbimidoyl chloride] | 23
2 | CC(C)N(CC(O)CO/N=C(\Cl)c1nc2ccccc2o1)CC1CC1 (configuration not stated) [N-(3-((cyclopropylmethyl)(isopropyl)amino)-2-hydroxypropoxy)benzo[d]oxazole-2-carbimidoyl chloride] | 12.4
3 | OC(CO/N=C(\Cl)c1nc2ccccc2s1)CN1CCCC1 (configuration not stated) [N-(2-hydroxy-3-(pyrrolidin-1-yl)propoxy)benzo[d]thiazole-2-carbimidoyl chloride] | 62.8
4 | OC(CO/N=C(\Cl)c1nc2ccccc2s1)CN1CCCCC1 (configuration not stated) [N-(2-hydroxy-3-(piperidin-1-yl)propoxy)benzo[d]thiazole-2-carbimidoyl chloride] | 52.6
5 | CCN(CC)CC(O)CO/N=C(\Cl)c1nc2ccccc2o1 (configuration not stated) [N-(3-(diethylamino)-2-hydroxypropoxy)benzo[d]oxazole-2-carbimidoyl chloride] | 27.1
6 | CC(C)N(CCO)CC(O)CO/N=C(\Cl)c1nc2ccccc2o1 (configuration not stated) [N-(2-hydroxy-3-((2-hydroxyethyl)(isopropyl)amino)propoxy)benzo[d]oxazole-2-carbimidoyl chloride] | 28.7
7 | CC1CC(C)CN(CC(O)CO/N=C(\Cl)c2nc3ccccc3o2)C1 (configuration not stated) [N-(3-(3,5-dimethylpiperidin-1-yl)-2-hydroxypropoxy)benzo[d]oxazole-2-carbimidoyl chloride] | 17.4
8 | CC(C)N(CCCF)CC(O)CO/N=C(\Cl)c1nc2ccccc2o1 (configuration not stated) [N-(3-((3-fluoropropyl)(isopropyl)amino)-2-hydroxypropoxy)benzo[d]oxazole-2-carbimidoyl chloride] | 22.8
9 | CCCN(C[C@H](O)CO/N=C(\Cl)c1nc2ccccc2o1)C(C)C [(S)-N-(2-hydroxy-3-(isopropyl(propyl)amino)propoxy)benzo[d]oxazole-2-carbimidoyl chloride] | 24.1
10 | CC(C)N(CC(O)CO/N=C(\Cl)c1nc2ccccc2o1)C(C)(C)C (configuration not stated) [N-(3-(tert-butyl(isopropyl)amino)-2-hydroxypropoxy)benzo[d]oxazole-2-carbimidoyl chloride] | 16.6
11 | CC(C)N(CC(O)CO/N=C(\Cl)c1nc2ccccc2o1)C(C)C (configuration not stated) [N-(3-(diisopropylamino)-2-hydroxypropoxy)benzo[d]oxazole-2-carbimidoyl chloride] | 25.5
12 | CCCCN(CCCC)CC(O)CO/N=C(\Cl)c1nc2ccccc2o1 (configuration not stated) [N-(3-(dibutylamino)-2-hydroxypropoxy)benzo[d]oxazole-2-carbimidoyl chloride] | 20.9
13 | OC(CO/N=C(\Cl)c1nc2ccccc2o1)CN1CCCC(F)C1 (configuration not stated) [N-(3-(3-fluoropiperidin-1-yl)-2-hydroxypropoxy)benzo[d]oxazole-2-carbimidoyl chloride] | 52.6
14 | CC1CCCC(C)N1CC(O)CO/N=C(\Cl)c1nc2ccccc2o1 (configuration not stated) [N-(3-(2,6-dimethylpiperidin-1-yl)-2-hydroxypropoxy)benzo[d]oxazole-2-carbimidoyl chloride] | 32.4
15 | CN(C)S(=O)(=O)c1ccc2nc(/C(Cl)=N/OCC(O)CN3CCCCC3)oc2c1 (configuration not stated) [6-(N,N-dimethylsulfamoyl)-N-(2-hydroxy-3-(piperidin-1-yl)propoxy)benzo[d]oxazole-2-carbimidoyl chloride] | 41.6
16 | CCCN(CCC)CC(O)CO/N=C(\Cl)c1nc2ccccc2o1 (configuration not stated) [N-(3-(dipropylamino)-2-hydroxypropoxy)benzo[d]oxazole-2-carbimidoyl chloride] | 23.9

More lines, now with the values ahead:

Row | EC50 [µM] | Structure (SMILES)
17 | 20.9 | OC(CO/N=C(\Cl)c1nc2cc(Cl)ccc2o1)CN1CCCCC1 (configuration not stated) [5-chloro-N-(2-hydroxy-3-(piperidin-1-yl)propoxy)benzo[d]oxazole-2-carbimidoyl chloride]
18 | 51.3 | OC(CO/N=C(\Cl)c1nc2cc(F)ccc2o1)CN1CCCCC1 (configuration not stated) [5-fluoro-N-(2-hydroxy-3-(piperidin-1-yl)propoxy)benzo[d]oxazole-2-carbimidoyl chloride]
19 | 18.5 | OC(CO/N=C(\Cl)c1nc2cccc(F)c2o1)CN1CCCCC1 (configuration not stated) [7-fluoro-N-(2-hydroxy-3-(piperidin-1-yl)propoxy)benzo[d]oxazole-2-carbimidoyl chloride]
20 | 42.9 | CCS(=O)(=O)c1ccc2oc(/C(Cl)=N/OCC(O)CN3CCCCC3)nc2c1 (configuration not stated) [5-(ethylsulfonyl)-N-(2-hydroxy-3-(piperidin-1-yl)propoxy)benzo[d]oxazole-2-carbimidoyl chloride]
21 | 31 | Cc1ccc2nc(/C(Cl)=N/OCC(O)CN3CCCCC3)oc2c1 (configuration not stated) [N-(2-hydroxy-3-(piperidin-1-yl)propoxy)-6-methylbenzo[d]oxazole-2-carbimidoyl chloride]
22 | 20.2 | OC(CO/N=C(\Cl)c1nc2c(F)cccc2o1)CN1CCCCC1 (configuration not stated) [4-fluoro-N-(2-hydroxy-3-(piperidin-1-yl)propoxy)benzo[d]oxazole-2-carbimidoyl chloride]
23 | 41.6 | Cc1ccc2oc(/C(Cl)=N/OCC(O)CN3CCCCC3)nc2c1 (configuration not stated) [N-(2-hydroxy-3-(piperidin-1-yl)propoxy)-5-methylbenzo[d]oxazole-2-carbimidoyl chloride]
24 | 29.4 | OC(CO/N=C(\Cl)c1nc2ccc(F)cc2o1)CN1CCCCC1 (configuration not stated) [6-fluoro-N-(2-hydroxy-3-(piperidin-1-yl)propoxy)benzo[d]oxazole-2-carbimidoyl chloride]
25 | 12.1 | OC(CO/N=C(\Cl)c1nc2c(ccc3ccccc32)o1)CN1CCCCC1 (configuration not stated) [N-(2-hydroxy-3-(piperidin-1-yl)propoxy)naphtho[1,2-d]oxazole-2-carbimidoyl chloride]
26 | 22.9 | OC(CO/N=C(\Cl)c1nc2ccc(Cl)cc2o1)CN1CCCCC1 (configuration not stated) [6-chloro-N-(2-hydroxy-3-(piperidin-1-yl)propoxy)benzo[d]oxazole-2-carbimidoyl chloride]
27 | 41.7 | OC(CO/N=C(\Cl)c1nc2ccccc2o1)CN1CCCCC1 (configuration not stated) [N-(2-hydroxy-3-(piperidin-1-yl)propoxy)benzo[d]oxazole-2-carbimidoyl chloride]
